Reference: the RNAGym collection of RNA variant scans (doi:10.1126/science.aae0568)
Fewer inactive variants are shown than the library holds.

B1: tRNA (parent)
chain: GUUCCGUUGGCGUAAUGGUAACGCGUCUCCCUCCUAAGGAGAAGACUGCGGGUUCGAGUCCCGUACGGAACG

Variants of: B1
Experiment: yeast fitness relative to wild type (ratio to wild type); higher = fitter; tRNA-Arg(CCU), competitive growth, 37 C, YPD
Summary of the method: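 For this measurement, the tRNA-Arg(CCU) gene was varied by chemical synthesis at a 3% per-site mutation rate across 69 sites, and each variant was placed at the native genomic locus in Saccharomyces cerevisiae. The pooled strains went through a 24-hour competition in YPD at 37°C in six parallel replicates, with amplicons from start and end populations read by 100-nucleotide paired-end sequencing. Darwinian fitness relative to wild type followed from the change in each genotype's frequency. Genotypes needed ≥ 100 starting reads, and estimates < 0.5 were set to 0.5.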
In the case of GUUCCGUUGGCGUAAUGGUAACGCGUCUCCCUCCUAACGAGAAAACUGCGGGUUCGAGUCCCGUGCGGAACG, the yeast fitness is reported as no more than 0.5. Variant GUUCCGUUGGCGUAAUGGUAACGCGUCUCCCUCCUAACGAGAACAAUGCGGGUUCGAGUCCCGUACGGAACG has a yeast fitness of 0.814. For GUUCCGUUGGCGUAAUGGUAACGCGUCUCCCUCCUAACGAGAAGACUACGGGUUCGAGUCCCGUACGGAACG, the yeast fitness was 0.744. Work on GUUCCGUUGGCGUAAUGGUAACGCGUCUCCCUCCUAACGAGAAGACUACGGGUUCGAGUCACGUACCGAACG yielded a yeast fitness of no more than 0.5. Work on GUUCCGUUGGCGUAAUGGUAACGCGUCUCCCUCCUAACGAGAAGACUGCAGGUUCGAGUCCCGCACGGAACG yielded a yeast fitness of 0.832. With GUUCCGUUGGCGUAAUGGUAACGCGUCUCCCUCCUAACGAGAAGACUGCGAGUUCGUGUCCCGUACGGAACG the yeast fitness was no more than 0.5. With GUUCCGUUGGCGUAAUGGUAACGCGUCUCCCUCCUAACGAGAAGACUGCGAGUUCGAAUCCCGUACGGAACG the yeast fitness was 0.517. Work on GUUCCGUUGGCGUAAUGGUAACGCGUCUCCCUCCUAACGAGAAGACUGCGGGUUCCAGUCCCGUACGGAACG yielded a yeast fitness of 0.516. For GUUCCGUUGGCGUAAUGGUAACGCGUCUCCCUCCUAACGAGAAGACUGCGGGUUCGAGUCCCCUGCGGAACG, the yeast fitness was no more than 0.5. Work on GUUCCGUUGGCGUAAUGGUAACGCGUCUCCCUCCUAACGAGAAGACUGCGGGUUCGAGUCCCGUACAGAACG yielded a yeast fitness of 0.769. For GUUCCGUUGGCGUAAUGGUAACGCGUCUCCCUCCUAACGAGAAGACUGCGGGUUCGAGUCCCGUACUGAACG, the yeast fitness was 0.549. Work on GUUCCGUUGGCGUAAUGGUAACGCGUCUCCCUCCUAACGAGAAGACUGCGGGUUCGAGUCCCGUACGAAACG yielded a yeast fitness of 0.62. In the case of GUUCCGUUGGCGUAAUGGUAACGCGUCUCCCUCCUAACGAGAAGACGGCGGGUUCGAGUCCUGUACGGAACG, the yeast fitness is reported as 0.521. With GUUCCGUUGGCGUAAUGGUAACGCGUCUCCCUCCUAACGAGAAGACGGCGGGUUCGAGCCCCGUACGGAACG the yeast fitness was no more than 0.5. In the case of GUUCCGUUGGCGUAAUGGUAACGCGUCUCCCUCCUAACGAGAAGACUGCGGGCUCGUGUCCCGUACGGAACG, the yeast fitness is reported as no more than 0.5. In the case of GUUCCGUUGGCGUAAUGGUAACGCGUCUCCCUCCUAACGAGAAGACUGCGGGUACGAGUCCCGUCCGGAACG, the yeast fitness is reported as 0.567. GUUCCGUUGGCGUAAUGGUAACGCGUCUCCCUCCUAACGAGAAGACUGCGGGUUCGAGUCCCGAAUGGAACG gave a yeast fitness of no more than 0.5. For GUUCCGUUGGCGUAAUGGUAACGCGUCUCCCUCCUAAUGGGAAGACUGUGGGUUCGAGUCCCGUACGGAACG, the yeast fitness was no more than 0.5. Variant GUUCCGUUGGCGUAAUGGUAACGCGUCUCCCUCCUAAUGAGAAGACUGCGGGUUCGAGUCCCGUACGGCACG has a yeast fitness of 0.892. For GUUCCGUUGGCGUAAUGGUAACGCGUCUCCCUCCUAAUGAGAAGAAUGCGGGUUCGAGUCCCGUACGGAACG, the yeast fitness was 0.783. GUUCCGUUGGCGUAAUGGUAACGCGUCUCCCUCCUAAUGAGAAGACUGCGGGUUCGAGUACCGUACGGAACG showed a yeast fitness of 0.541. With GUUCCGUUGGCGUAAUGGUAACGCGUCUCCCUCCUAAUGAGAAGACUGCGCGUUCGAGUCCCGUACGGAACG the yeast fitness was no more than 0.5. Variant GUUCCGUUGGCGUAAUGGUAACGCGUCUCCCUCCUAAUGAGAAGACUGCGGGUUCGAGUCCCAUACGGAACG has a yeast fitness of 0.743. GUUCCGUUGGCGUAAUGGUAACGCGUCUCCCUCCUAAGAAGAAGACUGCGGGUUCGAGUCCCGUACGGAACG showed a yeast fitness of 0.986. For GUUCCGUUGGCGUAAUGGUAACGCGUCUCCCUCCUAAGACGAAGACUGCGGGUUCGAGUUCCGUACGUAACG, the yeast fitness was no more than 0.5. With GUUCCGUUGGCGUAAUGGUAACGCGUCUCCCUCCUAAGAAGCAGACUGCGGGUUCGAGUCCCGUAUGGAACG the yeast fitness was 0.542. GUUCCGUUGGCGUAAUGGUAACGCGUCUCCCUCCUAAGAAGGAGACUGCGGGUUCGAGUCCCGUAUGGAACG gave a yeast fitness of no more than 0.5. In the case of GUUCCGUUGGCGUAAUGGUAACGCGUCUCCCUCCUAAGAAGGAGACUGCGGGUUCGAGUCCCGUACCGAACG, the yeast fitness is reported as no more than 0.5. GUUCCGUUGGCGUAAUGGUAACGCGUCUCCCUCCUAAGAAGGAGACUGCGGGUUCGAGACCCGUACGGAACG showed a yeast fitness of no more than 0.5. Work on GUUCCGUUGGCGUAAUGGUAACGCGUCUCCCUCCUAAGAAGUAGACUGAGGGUUCGAGUCCCGUACGGAACG yielded a yeast fitness of no more than 0.5. Work on GUUCCGUUGGCGUAAUGGUAACGCGUCUCCCUCCUAAGAAGAAGCCUGCGGGUUCGAGUCCCGUUUGGAACG yielded a yeast fitness of no more than 0.5. Work on GUUCCGUUGGCGUAAUGGUAACGCGUCUCCCUCCUAAGAAGAAGACUGCGGGUUCGCGUCCCGUACGGAACG yielded a yeast fitness of 0.663. Work on GUUCCGUUGGCGUAAUGGUAACGCGUCUCCCUCCUAAGAAGAAGACUGCGGGUUCGAGUCCCGUACGGAGCG yielded a yeast fitness of 0.871. With GUUCCGUUGGCGUAAUGGUAACGCGUCUCCCUCCUAAGAAGAAGACUGCGGGUUCGAGUCCCGUACGGAUCG the yeast fitness was 0.915. GUUCCGUUGGCGUAAUGGUAACGCGUCUCCCUCCUAAGAAGAAGAAUGCGGGUUCGAGUCCCGUUCGGAACG showed a yeast fitness of 0.581. With GUUCCGUUGGCGUAAUGGUAACGCGUCUCCCUCCUAAGAAGAAGAUUGCGGGUUCGAGUCCCGUACGGAACG the yeast fitness was 0.978. GUUCCGUUGGCGUAAUGGUAACGCGUCUCCCUCCUAAGAAGAAGAUUGCGGGUUCGAGUCCCGUACAGAACG gave a yeast fitness of 0.575. For GUUCCGUUGGCGUAAUGGUAACGCGUCUCCCUCCUAAGAAGAAGAUUGCGGGUUCGAGACCCGUACGGACCG, the yeast fitness was no more than 0.5. GUUCCGUUGGCGUAAUGGUAACGCGUCUCCCUCCUAAGAAGAAGACUGCGGGUUCGAGUUCCGUACGGAACG showed a yeast fitness of 0.81. With GUUCCGUUGGCGUAAUGGUAACGCGUCUCCCUCCUAAGAAGAAGACUGCGGGUUCGAGUUCAGUACGGAACG the yeast fitness was 0.505. Work on GUUCCGUUGGCGUAAUGGUAACGCGUCUCCCUCCUAAGAAGAAGACUGCGGGUUCGAGUCGCGUACGGAACG yielded a yeast fitness of 0.585. In the case of GUUCCGUUGGCGUAAUGGUAACGCGUCUCCCUCCUAAGAAGAAGACUGCGGGUUCGAGUCGCGUACGGAUCG, the yeast fitness is reported as no more than 0.5. Variant GUUCCGUUGGCGUAAUGGUAACGCGUCUCCCUCCUAAGAAGAAGACUGCGGGUUCGAGUCUAGUACGGAACG has a yeast fitness of 0.558. Work on GUUCCGUUGGCGUAAUGGUAACGCGUCUCCCUCCUAAGAAGAAGACUGCGGGUUCGAGUCCUGUACGGAACG yielded a yeast fitness of 1.05. GUUCCGUUGGCGUAAUGGUAACGCGUCUCCCUCCUAAGAAGAAGACUGCGGGUUCGAGUCCUGUACGGAUCG showed a yeast fitness of 0.593. With GUUCCGUUGGCGUAAUGGUAACGCGUCUCCCUCCUAAGAAGAAAACUGCGGGUUCGAGUCCCGUACGGAACG the yeast fitness was 0.846. Variant GUUCCGUUGGCGUAAUGGUAACGCGUCUCCCUCCUAAGAAGAAGACUACGGGUUCGAGUCCCGUACGGAACG has a yeast fitness of 0.94. Work on GUUCCGUUGGCGUAAUGGUAACGCGUCUCCCUCCUAAGAAGAAGACUCCGGGUUCGAGUCACGUACGGAACG yielded a yeast fitness of no more than 0.5. Variant GUUCCGUUGGCGUAAUGGUAACGCGUCUCCCUCCUAAGAAGAAGACUGCGGCUUCGAGUCCCGUACGGAACG has a yeast fitness of 0.612. Work on GUUCCGUUGGCGUAAUGGUAACGCGUCUCCCUCCUAAGAAGAAGACUGCGGGUUCCAGUCCCGUAAGGAACG yielded a yeast fitness of no more than 0.5. GUUCCGUUGGCGUAAUGGUAACGCGUCUCCCUCCUAAGAAGAAGACUGCGGGUUCGAAUCCCGUACGGCACG gave a yeast fitness of 0.592. Work on GUUCCGUUGGCGUAAUGGUAACGCGUCUCCCUCCUAAGAAGAAGACUGCGGGUUCGACUCCCGUACGGAACG yielded a yeast fitness of 0.948. GUUCCGUUGGCGUAAUGGUAACGCGUCUCCCUCCUAAGAAGAAGACUGCGGGUUCGAGUCCCGUACCGAACG gave a yeast fitness of 0.825. In the case of GUUCCGUUGGCGUAAUGGUAACGCGUCUCCCUCCUAAGAAGAAGACUGCGGGUUCGAGUCCCGUACGAAACG, the yeast fitness is reported as 0.853. Work on GUUCCGUUGGCGUAAUGGUAACGCGUCUCCCUCCUAAGAAGAAGACUGCGGGUUCGAGUCCCGUACGCAACG yielded a yeast fitness of 0.806. In the case of GUUCCGUUGGCGUAAUGGUAACGCGUCUCCCUCCUAAGAAGAAGACAGCGGGUUCGAGUCCCGUACGCAACG, the yeast fitness is reported as 0.597. In the case of GUUCCGUUGGCGUAAUGGUAACGCGUCUCCCUCCUAAGAAGAAGACCGCGGGUUCGAGUCCCGUACGGAACG, the yeast fitness is reported as 1. GUUCCGUUGGCGUAAUGGUAACGCGUCUCCCUCCUAAGAAGAAGACUGCGGGAUCGAGUCCCGUACGGAGCG gave a yeast fitness of no more than 0.5. Variant GUUCCGUUGGCGUAAUGGUAACGCGUCUCCCUCCUAAGAAGAAGACUGCGGGUUCGAGUCCCGCACGGAACG has a yeast fitness of 1.01. For GUUCCGUUGGCGUAAUGGUAACGCGUCUCCCUCCUAAGCAGAAGACUGCGGGUUCGAGUCCCGUACGGAACG, the yeast fitness was 0.93. Work on GUUCCGUUGGCGUAAUGGUAACGCGUCUCCCUCCUAAGCGGAAGACUGCGGGUUCGAGUCCCGUACGGAACG yielded a yeast fitness of 0.67. In the case of GUUCCGUUGGCGUAAUGGUAACGCGUCUCCCUCCUAAGCGGAAGACUCCGGGUUCGAGUCCCGUACGGAACG, the yeast fitness is reported as no more than 0.5. GUUCCGUUGGCGUAAUGGUAACGCGUCUCCCUCCUAAGCUGAAGACUGCGGGUUCGAGUCCCGUACGGAACG gave a yeast fitness of 0.73. With GUUCCGUUGGCGUAAUGGUAACGCGUCUCCCUCCUAAGCUGAAGACUGCGGGUUCGAGUCCCGUCCGGAACG the yeast fitness was no more than 0.5. For GUUCCGUUGGCGUAAUGGUAACGCGUCUCCCUCCUAAGCAGCAGACUGCGGGUUCGAGUCCUGUACGGCACG, the yeast fitness was no more than 0.5. Work on GUUCCGUUGGCGUAAUGGUAACGCGUCUCCCUCCUAAGCAGACGGCUGCGGGUUCGAGUCCCGUACGGAACG yielded a yeast fitness of no more than 0.5. With GUUCCGUUGGCGUAAUGGUAACGCGUCUCCCUCCUAAGCAGACGGCUGCGGGUUCGAGUGCCGUACGGAACG the yeast fitness was no more than 0.5. Variant GUUCCGUUGGCGUAAUGGUAACGCGUCUCCCUCCUAAGCAGAGGACUGCGGGUUCGCGUCCCGUACGGAACG has a yeast fitness of no more than 0.5. In the case of GUUCCGUUGGCGUAAUGGUAACGCGUCUCCCUCCUAAGCAGAGGACUCCAGGUUCGAGUCCCGUACGGAACG, the yeast fitness is reported as no more than 0.5. With GUUCCGUUGGCGUAAUGGUAACGCGUCUCCCUCCUAAGCAGAUGACUGCGGGCUCGAGUCCCGUACGGAACG the yeast fitness was 0.606. GUUCCGUUGGCGUAAUGGUAACGCGUCUCCCUCCUAAGCAGAAGGCUGCGGGUUCGAGUCCCGUACGGAACG gave a yeast fitness of 0.661. Work on GUUCCGUUGGCGUAAUGGUAACGCGUCUCCCUCCUAAGCAGAAGACUGCGGGUUCGAGUCCCGUACGGACCG yielded a yeast fitness of 0.769. Variant GUUCCGUUGGCGUAAUGGUAACGCGUCUCCCUCCUAAGCAGAAGACUGCGGGUUCGAGUCCCGUACGGAGCG has a yeast fitness of 0.915. Variant GUUCCGUUGGCGUAAUGGUAACGCGUCUCCCUCCUAAGCAGAAGACUGCGGGUUCGAGUCCCGUACGGAUCG has a yeast fitness of 0.873. Work on GUUCCGUUGGCGUAAUGGUAACGCGUCUCCCUCCUAAGCAGAAGAGUGCGGGUUCGAGUCCCGUACGGAUCG yielded a yeast fitness of 0.603.
